We go through two compounds from ChEMBL document CHEMBL4680104, “Structure-Based Optimization of Small-Molecule Inhibitors for the β-Catenin/B-Cell Lymphoma 9 Protein-Protein Interaction” (J Med Chem, 2018).

One data set relates to A549. As to the kind of experiment: Cytotoxicity in human A549 cells assessed as reduction in cell viability incubated for 72 hrs by MTS assay. Format: functional, cell-based. Particulars: A549, 72 h. An outline of the steps: (§1)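 Cells seeded at 5 × 10^3 cells/well, kept overnight at 37 °C, then exposed to inhibitors at various concentrations for 72 h. Viability read with a freshly mixed PMS (0.92 mg/mL) : MTS (2 mg/mL) reagent at 1:19, incubated 3 h at 37 °C, A490 measured. […] Triplicate; mean ± SD.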
For orientation: Formazan colour is commonly taken as a measure of viable cells.

The subject of the next data set is HCT-116. Description: Cytotoxicity in human HCT-116 cells assessed as reduction in cell viability incubated for 72 hrs by MTS assay. Format: functional, cell-based. Particulars: HCT-116, 72 h. An outline of the steps: as §1
Data set [1] addresses T1, beta-catenin-B-cell lymphoma 9 protein complex (Homo sapiens, UniProt P35222).
T1 sequence (P35222 whole entry): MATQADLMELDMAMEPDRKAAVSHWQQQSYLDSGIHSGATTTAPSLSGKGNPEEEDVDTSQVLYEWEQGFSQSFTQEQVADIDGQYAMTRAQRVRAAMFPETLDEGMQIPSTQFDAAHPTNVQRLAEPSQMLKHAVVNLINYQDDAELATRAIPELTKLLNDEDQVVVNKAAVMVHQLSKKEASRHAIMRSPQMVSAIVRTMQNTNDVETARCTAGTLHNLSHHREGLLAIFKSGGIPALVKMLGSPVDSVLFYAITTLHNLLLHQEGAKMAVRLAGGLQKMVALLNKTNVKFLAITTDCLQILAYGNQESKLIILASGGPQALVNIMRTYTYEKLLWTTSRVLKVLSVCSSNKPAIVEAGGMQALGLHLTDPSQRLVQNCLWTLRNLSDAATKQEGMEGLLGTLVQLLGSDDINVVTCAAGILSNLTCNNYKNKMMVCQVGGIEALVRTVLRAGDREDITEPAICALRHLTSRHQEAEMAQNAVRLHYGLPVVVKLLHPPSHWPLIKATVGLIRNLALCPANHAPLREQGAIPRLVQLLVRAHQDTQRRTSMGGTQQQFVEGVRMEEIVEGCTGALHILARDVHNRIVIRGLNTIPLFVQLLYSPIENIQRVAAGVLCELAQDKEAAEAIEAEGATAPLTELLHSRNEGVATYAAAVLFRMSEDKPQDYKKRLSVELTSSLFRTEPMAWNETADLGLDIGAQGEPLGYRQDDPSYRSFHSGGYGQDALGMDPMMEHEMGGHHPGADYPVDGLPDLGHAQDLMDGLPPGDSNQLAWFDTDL
T1 sequence (O00512 whole entry): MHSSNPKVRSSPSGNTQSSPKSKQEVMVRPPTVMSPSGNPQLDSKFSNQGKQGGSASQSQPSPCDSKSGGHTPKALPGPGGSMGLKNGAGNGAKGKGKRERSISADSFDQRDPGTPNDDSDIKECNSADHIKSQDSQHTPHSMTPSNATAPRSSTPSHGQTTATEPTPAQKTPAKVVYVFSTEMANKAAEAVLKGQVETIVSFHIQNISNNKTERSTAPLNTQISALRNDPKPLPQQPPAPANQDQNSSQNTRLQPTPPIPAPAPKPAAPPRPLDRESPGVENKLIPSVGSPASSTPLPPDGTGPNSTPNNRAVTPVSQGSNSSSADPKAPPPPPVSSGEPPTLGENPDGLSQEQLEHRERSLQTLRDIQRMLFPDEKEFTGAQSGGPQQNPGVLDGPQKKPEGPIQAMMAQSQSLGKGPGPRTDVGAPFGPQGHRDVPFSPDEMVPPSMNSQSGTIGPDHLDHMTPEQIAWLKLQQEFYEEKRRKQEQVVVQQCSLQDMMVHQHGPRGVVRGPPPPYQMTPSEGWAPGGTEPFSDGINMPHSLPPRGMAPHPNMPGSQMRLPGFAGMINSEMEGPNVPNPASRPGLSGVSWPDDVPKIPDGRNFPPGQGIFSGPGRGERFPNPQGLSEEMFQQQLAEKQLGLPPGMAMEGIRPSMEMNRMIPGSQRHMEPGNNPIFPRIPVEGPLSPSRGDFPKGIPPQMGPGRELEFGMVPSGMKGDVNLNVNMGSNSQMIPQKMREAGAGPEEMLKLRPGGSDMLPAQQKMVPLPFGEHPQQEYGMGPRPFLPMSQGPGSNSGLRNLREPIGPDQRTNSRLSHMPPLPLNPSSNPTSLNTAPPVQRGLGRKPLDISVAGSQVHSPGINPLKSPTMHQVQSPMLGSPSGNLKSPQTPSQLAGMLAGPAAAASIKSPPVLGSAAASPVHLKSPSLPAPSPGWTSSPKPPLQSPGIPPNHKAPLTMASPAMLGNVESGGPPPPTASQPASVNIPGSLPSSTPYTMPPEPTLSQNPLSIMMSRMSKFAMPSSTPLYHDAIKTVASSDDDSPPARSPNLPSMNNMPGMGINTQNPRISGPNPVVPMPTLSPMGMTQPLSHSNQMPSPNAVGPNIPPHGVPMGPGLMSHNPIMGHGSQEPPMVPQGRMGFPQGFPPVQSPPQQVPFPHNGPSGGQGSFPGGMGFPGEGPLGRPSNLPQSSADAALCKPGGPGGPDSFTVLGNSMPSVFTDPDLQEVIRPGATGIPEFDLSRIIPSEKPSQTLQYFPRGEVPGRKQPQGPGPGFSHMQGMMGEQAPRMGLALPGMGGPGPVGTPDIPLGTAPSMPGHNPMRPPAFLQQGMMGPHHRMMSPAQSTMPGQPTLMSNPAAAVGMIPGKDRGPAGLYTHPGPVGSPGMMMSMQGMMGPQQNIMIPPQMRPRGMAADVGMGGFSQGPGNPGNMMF
Description: Inhibition of protein interaction between beta-catenin (unknown origin)/BCL9 in HEK293 cells transfected with beta-catenin assessed as reduction in Wnt/beta-catenin transactivation incubated for 24 hrs by Wnt-responsive TOP-Flash luciferase reporter assay. It counts as cell-based. The method, boiled down: (§2)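 HEK293 cells were cotransfected using FuGENE6 with 45 ng TOPFlash or FOPFlash reporter, 135 ng pcDNA3.1-β-catenin and 20 ng pCMV-RL normalization reporter. After 24 h in DMEM with 10% FBS at 37 °C, inhibitors or DMSO were added for 24 h. Reporter activity was read with a dual luciferase system, normalized, and compared with DMSO-treated cells. Triplicate.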

The target of data set [2] is T2, beta-catenin-B-cell lymphoma 9 protein complex (Homo sapiens) (UniProt P35222+O00512). As to the kind of experiment: Inhibition of protein interaction between beta-catenin (unknown origin)/BCL9 in HEK293 cells transfected with beta-catenin assessed as reduction in Wnt/beta-catenin transactivation incubated for 24 hrs by Wnt-responsive FOP-Flash luciferase reporter assay. Format: cell-based. The method, boiled down:
as §2
(In general: Reporter assays use an easily measured gene product as a stand-in for the process of interest.)

Data set [3] concerns SW480. Description: Cytotoxicity in human SW480 cells assessed as reduction in cell viability incubated for 72 hrs by MTS assay. It counts as functional, cell-based. The settings on record: SW480, 72 h. An outline of the steps: as §1
Data set [4] deals with T1, beta-catenin-B-cell lymphoma 9 protein complex. As to the kind of experiment: Inhibition of protein interaction between beta-catenin (unknown origin)/BCL9 in human SW480 cells transfected with beta-catenin assessed as reduction in Wnt/beta-catenin transactivation incubated for 24 hrs by Wnt-responsive TOP-Flash luciferase reporter assay. It counts as cell-based.
Data set [5] deals with T2, beta-catenin-B-cell lymphoma 9 protein complex (Homo sapiens). As to the kind of experiment: Inhibition of protein interaction between beta-catenin (unknown origin)/BCL9 in human HEK293 cells transfected with beta-catenin assessed as reduction in Wnt/beta-catenin transactivation incubated for 24 hrs by Wnt-responsive FOP-Flash luciferase reporter assay.
A short description of data set [6]: Inhibition of protein interaction between C-terminal 6x-histidine tagged full-length beta-catenin (1 to 781 residues) (unknown origin)/N-terminal biotinylated human E-cadherin (824 to 877 residues) incubated for 1 hr by Alpha-screen competitive inhibition assay. The method, boiled down:
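Full-length β-catenin (residues 1–781) with a C-terminal His6 tag was expressed in E. coli BL21(DE3) after IPTG induction at 20 °C. It was purified by Ni-NTA, anion-exchange and size-exclusion chromatography. For the assay, 40 nM β-catenin was preincubated for 30 min at 4 °C with 5 nM biotinylated BCL9 or 10 nM biotinylated E-cadherin. Inhibitor was then added for 1 h at 4 °C, followed by 10 μg/mL donor and acceptor beads for 1 h at 4 °C. IC50 was obtained by nonlinear fit and converted to Ki by the Nikolovska-Coleska method. Triplicate, mean ± SD.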

Data set [7] deals with SW480. Description: Cytotoxic activity in human SW480 cells at 800 uM incubated for 4 hrs by LDH release assay. Format: cell-based. The settings on record: sw480, 4 h. An outline of the steps: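 SW480 cells were seeded at 2 × 10^4 cells/well and kept overnight at 37 °C. They were then exposed to a range of inhibitor concentrations for 4 h. LDH in the culture supernatant was measured with a diagnostic kit by absorbance at 490 nm. Percent cytotoxicity was calculated from experimental release against maximum release, with background subtracted. Run in triplicate.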
A general note: LDH in the medium is a marker of cell lysis.

A short description of data set [8]: Effect on HPRT mRNA expression in human SW480 cells at 5 uM incubated for 24 hrs by qPCR analysis relative to control. Format: ADME, cell-based. Particulars: read-out: FC. The method, boiled down:
(§3)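 SW480 cells at 1 × 10^6/mL were treated with inhibitor for 24 h. Total RNA was extracted with TRIzol and cDNA made by first-strand synthesis. SYBR green qPCR used human HPRT primers, with CT values normalised to GAPDH as internal reference. Performed in triplicate.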

Another data set relates to MDA-MB-231. As to the kind of experiment: Cytotoxicity in human MDA-MB-231 cells assessed as reduction in cell viability incubated for 72 hrs by MTS assay. It counts as functional, cell-based. The settings on record: MDA-MB-231, 72 h. The method, boiled down:
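Triple-negative breast cancer line seeded at 5 × 10^3 cells/well, held overnight at 37 °C, then exposed to inhibitor over a concentration range for 72 h. Viability read out with a fresh 1:19 mix of PMS (0.92 mg/mL) and MTS (2 mg/mL), incubated 3 h at 37 °C, A490 measured.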

Data set [9] can be described thus: Effect on HPRT mRNA expression in human SW480 cells at 10 uM incubated for 24 hrs by qPCR analysis relative to control. It counts as ADME, cell-based. Particulars: read-out: FC. An outline of the steps:
as §3

A short description of data set [10]: Effect on HPRT mRNA expression in human SW480 cells at 20 uM incubated for 24 hrs by qPCR analysis relative to control. Particulars: read-out: FC. Format: ADME, cell-based. An outline of the steps: as §3

Calls of active or inactive are those of the source. The rule behind the calls is not given here.

As for `Cl.Cl.O=C(Nc1ccc(O[C@@H]2CCNC2)c(-c2cccc(-c3nn[nH]n3)c2)c1)c1ccc(O[C@H]2CCNC2)c(-c2ccc3ccsc3c2)c1`, the IC50 with A549 stood at 430 µM; in the data set on HCT-116, 240 µM; in data set [1], 50 µM; in the data set on SW480 [3], 150 µM; in data set [4] it was 43 µM. In addition, the inhibition result in data set [2] and in [5] was “inactive” throughout. The Ki in data set [6] is > 915 µM. Further, in the data set on SW480 [7], the Activity entry is listed as “Non-Toxic”.

Take `Cl.Cl.Fc1ccc(-c2cc(-c3ccc4cc(O[C@H]5CCNC5)c(-c5ccc(F)c(F)c5)cc4n3)ccc2O[C@H]2CCNC2)cc1`: the IC50 is 23 µM with A549; 9.6 µM with HCT-116; 26 µM in data set [1]; 15 µM with MDA-MB-231; 3.6 µM in the data set with SW480 [3]; 12 µM in data set [4]. Also, the fold induction at 5 µM in data set [8] was determined as 0.369. Also, the inhibition entry in data set [2] and in [5] was “Active” in each case. In addition, the fold induction at 10 µM in data set [9] was 0.319. The fold induction at 20 µM in data set [10] is 0.0612. Further, the Activity result with SW480 [7] was “Non-Toxic”.

The IC50 is the concentration that gives 50% inhibition. One may read the Ki as the equilibrium dissociation constant of an inhibitor or competing ligand from its target. A high value points to weaker binding.
